# Screening data: PubChem BioAssay, several laboratories
# UPR CHOP act: activators of apoptotic arm of unfolded protein response (CHOP). CHO-CHOP luciferase reporter, UPR activation, luminescence; percent of tunicamycin response over DMSO baseline. AID 449763. 330,000 compounds, 0.34% hits. activation, % at 10 µM;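 active = at 10 µM dose, activation of 40% or more, normalized to positive control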;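 note: 100% = tunicamycin at 10 µg/mL and 0% = DMSO alone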
#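 Test system: CHO-CHOP cells, stable luciferase reporter of PERK-eIF2a-CHOP signalling | Quantity: 500 CHO-CHOP cells per well | Buffer or medium: F12 plus 10% serum | Compound dosing: 10 µM single point, 0.5% DMSO | Schedule: 6 h compound treatment, 37 °C | Signal: Luciferase luminescence | Control set: Tunicamycin high control, DMSO low control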
# PvdQ inh: P. aeruginosa PvdQ acylase inhibition. purified PvdQ acylase, fluorescence plate reader. inhibition, % at 10 µM. 340,000 compounds, 0.063% hits; in the data active = inhibition above about 30%, passing the limit was not always enough;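 note: 0% = vehicle neutral wells and 100% = reference inhibitor wells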
# CHOP inh: CHOP inhibition in unfolded protein response | AID 2732 | inhibition, % at 10 µM | CHO-K1 CHOP-promoter luciferase, tunicamycin-induced, 15-18 h | 220,000 compounds, 3.8% hits;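 active = compounds that reduced the stress-induced luciferase reporter signal by more than about 70% of percent inhibition, limit read from the data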;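 note: 0% = tunicamycin plus vehicle and 100% = wells without tunicamycin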
# UPR XBP1 act: activators of adaptive arm of unfolded protein response (XBP1) | CHO-XBP1 luciferase reporter, IRE1-XBP1 UPR activation, luminescence; percent of tunicamycin response, DMSO as zero | activation, % at 20 µM | 330,000 compounds, 0.33% hits | AID 463104;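 active = versus positive control, 20 µM dose yields 30% or more activation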;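 note: 100% = tunicamycin at 10 µg/mL and 0% = DMSO only wells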
#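 Assay system: IRE1-XBP1 luciferase reporter CHO line. Input: 1000 cells/well. Buffer or medium: F12 with 10% serum. Doses: 20 µM, 1% DMSO. Times: overnight seeding at 37 °C, 6 h compound treatment at 37 °C. Technique: Steady-Glo luciferase glow luminescence, 10 min after reagent addition.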
# * marks the source's active call; other numbers are inactive results; x = not tested or not shown. Shown is part of a subset that was picked to be rich in hits.
SMILES,UPR CHOP act,PvdQ inh,CHOP inh,UPR XBP1 act
OC(CNCc1ccc(F)cc1)(c1ccc(F)cc1)c1ccc(F)cc1,-0.9,-10.4,72.0*,-1.1
O=C(CN1CCCC(O)C1)N1c2ccccc2Sc2ccc(C(F)(F)F)cc21 (stereo not given),-1.3,-8.9,38.4,3.4
CCCCOc1ccc(/C=C/C(=O)Nc2ccc([N+](=O)[O-])cc2C)cc1,-0.6,-9.4,79.6*,0.6
CCCCCC1CCC(c2n[nH]c(=S)n2C)CC1 (stereo not given),-1.0,-14.3,95.2*,1.0
CCCCN1C(=O)/C(=C(/C#N)C(=O)N2CCCC2)c2ccccc21,-2.3,4.2,10.1,-2.1
O=C(Nc1ccc(S(=O)(=O)NC2CCCCC2)cc1)c1ccc(Br)o1,0.0,-9.0,82.8*,-3.7
CC(=O)/C(=N\Nc1ccccc1)Sc1cccc2cccnc12,0.6,10.2,14.6,0.8
COc1cccc(-c2nc(N3CC(C)CC(C)C3)c3ccccc3n2)c1O (stereo not given),2.7,6.7,76.0*,45.8*
CC(C)C1N(S(=O)(=O)c2ccccc2)CCN1S(=O)(=O)c1ccccc1,-4.0,5.6,75.8*,-1.3
COc1ccc(-c2[nH]c(-c3ccc(SC)cc3)nc2SCC(=O)Nc2nccs2)cc1,1.5,-1.1,76.6*,2.9
CCOC(=O)C1(S(=O)(=O)c2ccc(Cl)cc2)CCN(Cc2ccc(C)cc2)CC1,-0.8,-6.1,74.3*,-0.1
COC(=O)[C@]1(C)N[C@H](CN(C)S(=O)(=O)c2ccc(OC(F)(F)F)cc2)[C@@H]2C(=O)N(Cc3ccccc3)C(=O)[C@@H]21,1.0,-10.6,x,-0.6
CNC(=S)N/N=C/c1cc(Br)c(OCc2ccncc2)c(OC)c1,0.9,-14.4,x,-0.6
CCOC(=O)c1c(C)[nH]c(C(=O)OCC(=O)Nc2ccc(OC)c(Cl)c2)c1C,-2.1,3.2,87.0*,0.8
N#C/C(=C/c1ccc(CNC(=O)C(=O)Nc2cc(Cl)cc(Cl)c2)o1)C(=O)NCc1cccnc1,-0.3,-9.6,82.0*,21.2
CC(C)(C)c1ccc(S(=O)(=O)N2CCN(CC(O)CN3CCOCC3)CC2)cc1 (stereo not given),-1.6,1.9,x,-2.0
CN1C(=O)c2cccc(NCCCCCCN3C(=O)c4ccccc4C3=O)c2C1=O,2.2,-17.6,71.1*,-1.6
O=[N+]([O-])c1ccc(C2=Nc3cc(Cl)ccc3OC2)cc1,1.3,-1.5,-27.5,5.0
O=C1c2cccc3c(N4CCCCC4)ccc(c23)C(=O)N1c1ccc(O)cc1,0.9,-10.1,106.4*,5.7
CCOc1cc(-c2cc(-c3ccc(C)cc3)nc(N)c2C#N)ccc1O,1.9,1.7,70.1*,7.2
CCN(CC(=O)NCc1ccc(Cl)cc1)C(=O)CSCC(=O)Nc1ccc(OC)cc1,0.7,-12.2,x,-2.1
CCn1c(SCC(=O)Nc2cc(C)on2)nc2sc3c(c2c1=O)CCCC3,-1.4,-15.2,107.3*,-3.2
CCOC(=O)C1=C(CSc2nc3ccccc3s2)NC(=O)NC1c1cccc([N+](=O)[O-])c1 (stereo not given),-2.3,0.2,78.0*,-4.9
CCOC(=O)/C(=C/c1ccc(OC(=O)c2ccncc2)cc1)C(C)=O,0.2,-3.8,-36.9,1.3
O=C(OCc1ccccc1)N1CCC2CC1c1cc(-c3ccc4c(c3)OCO4)ccc12 (stereo not given),x,-12.9,x,x
SMILES,UPR CHOP act,PvdQ inh,CHOP inh,UPR XBP1 act
N#C/C(=C\c1cn(CCOc2ccccc2)c2ccccc12)C(=O)NCc1ccco1,1.2,-18.5,51.9,1.3
COc1ccc(Cl)cc1NC(=O)CSc1nnc(COc2ccccc2)n1C,0.8,-12.1,79.9*,-3.2
CCN1C(=O)C(CC(=O)Nc2ccc(F)cc2)N(CCc2ccc(OC)cc2)C1=S (stereo not given),-1.1,13.1,93.2*,-2.0
CC(C)c1ccc(S(=O)(=O)N2CCN(CC(=O)c3ccc(O)c(O)c3)CC2)cc1,18.8,-5.6,x,18.6
O=C(Nc1cccc(-c2nc3cccnc3s2)c1)c1ccc(Cl)nc1,0.8,-10.7,80.8*,0.7
CCOC(=O)c1cccc(P(C)(C)=O)c1,3.9,-11.7,20.4,3.1
COc1ccc(CNCC(O)(c2ccccc2)c2ccc(F)cc2)cc1 (stereo not given),-0.4,-12.5,x,-0.8
Cc1[nH]c2c(ccc3ccccc32)c1C1C(CCN)C1(C)C (stereo not given),0.9,-4.3,92.0*,7.4
COc1cc(/C=C/c2cc(OC(C)=O)c3ccccc3n2)c(OC(C)=O)c([N+](=O)[O-])c1,-3.5,7.6,86.7*,0.1
O=C(Cc1ccccc1)Nc1ccccc1N1CCCC1,2.1,-5.5,11.6,-1.4
COc1cc(NC(=O)c2cnc(N)s2)cc(C(=O)Nc2cccc(C(F)(F)F)c2)c1,0.7,x,-0.3,-1.2
O=C(Nc1ncccn1)c1cc([N+](=O)[O-])cc([N+](=O)[O-])c1,4.5,-1.6,-9.4,-2.4
CN(C(=O)c1cc2ccccc2oc1=O)C1(C)CCS(=O)(=O)C1 (stereo not given),5.6,-5.6,-7.2,0.0
COc1cc(OC)cc(C(=O)N[C@H](C(=O)NCc2ccco2)C(C)C)c1,-0.8,-15.6,3.4,0.4
O=C(CCc1ccccc1)Nc1nnc(-c2ccc3c(c2)CCCC3)o1,3.8,7.2,94.2*,0.9
CCOC(=O)c1ccccc1NC(=O)COC(=O)CCNS(=O)(=O)c1cccs1,1.2,-13.2,x,-1.6
COc1cccc(C(=O)NC(C)CCc2ccccc2)c1 (stereo not given),1.1,-7.3,x,-3.7
COc1ccc(-n2nc(C(=O)Nc3ccc(OC)c(OC)c3)c3c4ccccc4n(C)c3c2=O)cc1,2.1,-13.4,71.5*,1.3
O=C(Nc1ccccc1)OCc1cc(-c2ccccc2Cl)on1,3.8,2.4,58.9,-2.1
CCn1cc(C(=O)O)c(=O)c2cc(F)c(N3CCN(C(=S)NC(=O)c4ccc(Br)cc4)CC3)cc21,-2.5,-9.9,73.2*,4.9
Cc1ccc(NS(=O)(=O)c2ccc(C(=O)OCC(=O)NCC3CCCO3)cc2)cc1 (stereo not given),0.4,-4.8,16.2,-5.9
CN1CCN(CC(=O)Nc2cc(N(C)C)nc3ccccc23)CC1,-1.6,-5.8,15.8,-4.2
CCc1cc(C(=O)Cc2cnn(-c3ccccc3)c2)c(O)cc1O,-2.2,6.7,77.5*,-2.0
CCCC(=O)N=C1SC2CS(=O)(=O)CC2N1c1ccc(-c2nc3ccc(C)cc3s2)cc1 (stereo not given),17.8,-16.9,77.3*,65.0*
CCOC(=O)C1=C(COc2ccccc2)NC(=O)NC1c1cccc([N+](=O)[O-])c1 (stereo not given),0.7,-2.3,x,-1.5
Cc1ccccc1-c1noc(-c2cccs2)n1,4.0,-12.3,89.5*,0.3
COc1ccc(N(CC(=O)Nc2cccc(C)c2)S(=O)(=O)c2c(C)noc2C)cc1,-1.2,-17.8,x,-9.2
Cn1c(SCc2cccc(Cl)c2)nc(C(F)(F)F)cc1=O,-1.5,-12.8,84.2*,0.6
CCOc1ccc(-c2cccc(NS(=O)(=O)c3ccc([N+](=O)[O-])cc3)c2)nn1,1.8,-11.0,x,-2.3
Cn1nc(-c2ccc(N3CCCCC3)c(NC(=O)c3ccco3)c2)c2ccccc2c1=O,3.7,-8.3,88.5*,16.9
